# Reference: ChEMBL document CHEMBL4732104, “Discovery of bardoxolone derivatives as novel orally active necroptosis inhibitors” (Eur J Med Chem, 2021)
# Calls of active or inactive are those of the source. The rule behind the calls is not given here.
# Key:
# HT-29 [1] = test: Anti-necroptotic activity in human HT-29 cells assessed as inhibition of TNFalpha/SM-164/Z-VAD-fmk (TSZ)-induced necroptosis by measuring increase in cell viability at 10 uM measured after 12 hrs in presence of RIPK1/3 inhibitor TAK632 by celltiter-glo luminescent cell viability assay; assay type: functional, cell-based
# In short: (§1)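 HT-29 cells exposed to test agent combined with a second necroptosis inhibitor, then stimulated with TSZ for 12 h to assess synergy. Viability read by CellTiter-Glo luminescence.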
# [2] = target: T1, Heat shock protein HSP90 (Homo sapiens) (UniProt P07900+P08238); test: Inhibition of HSP90 in TNFalpha/SM-164/Z-VAD-fmk (TSZ)-induced human HT-29 cells assessed as reduction in RIPK1-RIPK3 necrosome formation at 10 uM measured after 6 hrs by Western blot analysis; assay type: cell-based
# In short: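 HT-29 cells given agent (10 μM) or DMSO for 6 h under TSZ. Lysed in NP-40 buffer with PMSF, protease inhibitors, β-glycerophosphate, NaF and Na3VO4. Anti-RIPK1 immunoprecipitation overnight at 4 °C, protein A/G capture overnight. Eluates boiled in SDS buffer and resolved on 10% gels for immunoblot.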
# Rattus norvegicus [3] = test: Neuroprotective activity in middle cerebral artery occlusion-induced Sprague-Dawley rat model of ischemia-reperfusion injury assessed as reduction in cerebral infarct volume at 100 mg/kg by TTC staining based microscopic analysis relative to control; assay type: functional; parameters: scale not given: the % may be the effect or the level left
# In short: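 Rats: left MCA blocked by monofilament via internal carotid under chloral hydrate (300 mg/kg i.p.), 2 h occlusion, 24 h reperfusion. Groups sham, vehicle, compound 100 mg/kg, nimodipine 1 mg/kg given orally beforehand. Brains cut in 2 mm coronal slices, TTC-stained; unstained area as percent of whole brain area; n = 6.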
# HT-29 [4] = test: Protection against TNFalpha/cycloheximide (TC)-induced apoptosis in human HT-29 cells assessed as increase in cell viability at 0.25 to 5 uM measured after 24 hrs by celltiter-glo luminescent cell viability assay; assay type: functional, cell-based; details: dose 0.25-5 µM
# In short: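 HT-29 cells treated with agent across concentrations, then TNF-α and cycloheximide (TC) for 24 h. CellTiter-Glo luminescent viability, mean ± S.D. from three independent experiments.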
# [5] = target: T1, Heat shock protein HSP90 (Homo sapiens); test: Inhibition of HSP90 in TNFalpha/SM-164/Z-VAD-fmk (TSZ)-induced human HT-29 cells assessed as reduction in RIPK1 expression at 10 uM preincubated for 30 mins followed by TSZ stimulation and measured after 2 to 6 hrs by Western blot analysis; assay type: cell-based; details: time 2-6.5 hrs
# In short: (§2)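 HT-29 cells pretreated 30 min with agent (10 μM), then TSZ for the indicated times. Lysed in RIPA with protease and phosphatase inhibitors, BCA quantified. 30 μg protein run on SDS-PAGE and blotted to PVDF. Blocked in 5% BSA, primary antibodies 1:1000 overnight at 4 °C, secondary 1:8000 for 1 h at room temperature.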
# HT-29 [6] = test: Anti-necroptotic activity in human HT-29 cells assessed as inhibition of TNFalpha/SM-164/Z-VAD-fmk (TSZ)-induced necroptosis by measuring increase in cell viability measured after 12 hrs by celltiter-glo luminescent cell viability assay; assay type: functional, cell-based
# In short: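 HT-29 cells pretreated with test agent across a concentration range, then TNF-α (20 ng/mL), Smac mimetic (10 nM) and z-VAD-fmk (20 μM) for 12–16 h. CellTiter-Glo viability. EC50 ± SD from at least three independent experiments.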
# [7] = target: T1, Heat shock protein HSP90 (Homo sapiens); test: Inhibition of HSP90 in TNFalpha/SM-164/Z-VAD-fmk (TSZ)-induced human HT-29 cells assessed as reduction in RIPK3 expression at 10 uM preincubated for 30 mins followed by TSZ stimulation and measured after 2 to 6 hrs by Western blot analysis; assay type: cell-based; details: time 2-6.5 hrs; in short: as §2
# [8] = target: T1, Heat shock protein HSP90 (Homo sapiens); test: Inhibition of HSP90 in TNFalpha/SM-164/Z-VAD-fmk (TSZ)-induced human HT-29 cells assessed as reduction in MLKL expression at 10 uM preincubated for 30 mins followed by TSZ stimulation and measured after 2 to 6 hrs by Western blot analysis; assay type: cell-based; details: time 2-6.5 hrs; in short: as §2
# HT-29 [9] = test: Protection against TNFalpha/SM-164 (TS)-induced apoptosis in human HT-29 cells assessed as increase in cell viability at 0.5 to 10 uM measured after 20 hrs by celltiter-glo luminescent cell viability assay; assay type: functional, cell-based; details: dose 0.5-10 µM
# In short: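 HT-29 cells exposed to agent across concentrations, then TNF-α and Smac mimetic (TS) for 20 h. CellTiter-Glo viability, mean ± S.D. of three independent experiments.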
# Mus musculus [10] = test: Protection against TNFalpha-induced C57BL/6J mouse model of systemic inflammatory response syndrome assessed as reduction in hypothermia at 10 to 20 mg/kg, ig administered via gavage 2 hrs prior to TNFalpha stimulation and measured after 10 to 60 mins by electric thermometric method; assay type: functional, organism-based; details: dose 10-20 mg/kg, time 2-3 hrs
# In short: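 Female C57BL/6J mice, fasted, n=11 per group. Agent at 10 or 20 mg/kg in 0.5% CMC-Na by gavage 2 h before i.v. mTNF-α (250 µg/kg). z-VAD-fmk i.p. 200 µg at −15 min and 75 µg at +1 h. Body temperature tracked, mean ± S.E.M.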
# Rattus norvegicus [11] = test: Neuroprotective activity in middle cerebral artery occlusion-induced Sprague-Dawley rat model of ischemia-reperfusion injury assessed as reversal of pathological change at 100 mg/kg by H and E staining based analysis; assay type: functional, organism-based
# In short: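 Rats underwent 2 h MCA filament occlusion, then 24 h reperfusion, agent at 100 mg/kg. Animals perfused with saline and 4% paraformaldehyde. Brains paraffin-embedded and cut into 5 μm coronal sections. Hippocampus and cortex assessed by HE staining.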
# Mus musculus [12] = test: Protection against TNFalpha-induced C57BL/6J mouse model of systemic inflammatory response syndrome assessed as reduction in IL1beta level at 20 mg/kg, ig administered via gavage 2 hrs prior to TNFalpha stimulation and measured after 6 hrs by ELISA; assay type: functional, organism-based; details: time 8.0 hrs
# In short: (§3)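 Female C57BL/6J mice, 6–8 weeks, fasted overnight, n=11 per group. Agent suspended in 0.5% CMC-Na, given by oral gavage 2 h before i.v. mTNF-α (250 µg/kg in PBS). z-VAD-fmk i.p. 200 µg 15 min before and 75 µg 1 h after. Serum IL-1β and IL-6 measured by ELISA at 6 h.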
# HT-29 [13] = test: Anti-necroptotic activity in human HT-29 cells assessed as inhibition of TNFalpha/cycloheximide/Z-VAD-fmk (TCZ)-induced necroptosis by measuring increase in cell viability measured after 16 hrs by celltiter-glo luminescent cell viability assay; assay type: functional, cell-based
# HT-29 [14] = test: Anti-necroptotic activity in human HT-29 cells assessed as inhibition of TNFalpha/SM-164/Z-VAD-fmk (TSZ)-induced necroptosis by measuring increase in cell viability at 10 uM measured after 12 hrs in presence of MLKL inhibitor NSA by celltiter-glo luminescent cell viability assay; assay type: functional, cell-based; in short: as §1
# Mus musculus [15] = test: Protection against TNFalpha-induced C57BL/6J mouse model of systemic inflammatory response syndrome assessed as reduction in IL6 level at 20 mg/kg, ig administered via gavage 2 hrs prior to TNFalpha stimulation and measured after 6 hrs by ELISA; assay type: functional, organism-based; details: time 8.0 hrs; in short: as §3
# HT-29 [16] = test: Anti-necroptotic activity in human HT-29 cells assessed as inhibition of TNFalpha/SM-164/Z-VAD-fmk (TSZ)-induced necroptosis by measuring increase in cell viability at 10 uM measured after 12 hrs in presence of RIPK1 inhibitor Nec-1 by celltiter-glo luminescent cell viability assay; assay type: functional, cell-based; in short: as §1
compound,measurement,setting,value
CC1(C)CC[C@]2(C(=O)n3cnc(-c4cccnc4)c3)CC[C@]3(C)[C@H](C(=O)C=C4[C@@]5(C)C=C(C#N)C(=O)C(C)(C)[C@@H]5CC[C@]43C)[C@@H]2C1,inhibition,HT-29 [1],Active
same,inhibition,[2],Active
same,Activity,Rattus norvegicus [3],22.8%
same,Activity,HT-29 [4],Active
same,inhibition,[5],Active
same,inhibition,HT-29 [6],Dose-dependent effect
same,EC50,"HT-29 [6]; HT-29, 12 h",0.31 µM
same,inhibition,[7],Active
same,inhibition,[8],Active
same,Activity,HT-29 [9],Active
same,Activity,Mus musculus [10],Active
same,Activity,Rattus norvegicus [11],Active
same,Activity,Mus musculus [12],Active
same,inhibition,HT-29 [13],Dose-dependent effect
same,inhibition,HT-29 [14],Active
same,Activity,Mus musculus [15],Active
same,inhibition,HT-29 [16],Active
